# Source: ChEMBL document CHEMBL1151815, “Amides and benzenoids from Zanthoxylum ailanthoides with inhibitory activity on superoxide generation and elastase release by neutrophils” (J Nat Prod, 2009)
# Key:
# Conditions in all cases: Neutrophil
# [1] = Antiinflammatory activity against human neutrophils assessed as inhibition of fMLP/CB-induced superoxide anion generation; type: functional, cell-based
# Summary of the method: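 Neutrophils (6 × 10^5/mL, dextran/Ficoll-isolated from healthy adults) with 0.5 mg/mL ferricytochrome c and 1 mM Ca2+, 2 min at 37 °C, compound or DMSO 5 min, cytochalasin B (1 µg/mL) 3 min, then fMLP 100 nM 10 min. SOD-inhibitable (100 U/mL) cytochrome c reduction at 550 nm, extinction coefficient 21.1/mM/10 mm; n = 4, mean ± SEM.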
# [2] = Antiinflammatory activity against human neutrophils assessed as inhibition of fMLP/CB-induced elastase release; type: functional, cell-based
# Summary of the method: (§1)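 Human neutrophils from healthy adult volunteers' venous blood, isolated by dextran sedimentation, Ficoll Hypaque gradient and hypotonic erythrocyte lysis, held in Ca2+-free HBSS pH 7.4 at 4 °C. Cells (6 × 10^5/mL) with MeO-Suc-Ala-Ala-Pro-Val-p-nitroanilide (100 µM) equilibrated 2 min at 37 °C, compound 5 min, then fMLP (100 nM)/cytochalasin B (0.5 µg/mL). A405 monitored continuously; n = 4, mean ± SEM.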
# [3] = Antiinflammatory activity against human neutrophils assessed as inhibition of fMLP/CB-induced elastase release at 10 ug/ml; type: functional; summary of the method: as §1
IC50 [1] [µg/mL],IC50 [2] [µg/mL],Structure (SMILES),inhibition at 10 µg/mL [3] [%]
5.34,6.15,COc1cc(C(=O)C(CO)c2ccc(O)c(OC)c2)ccc1O (configuration not stated) [EVOFOLIN B],–
7.17,–,COc1c2ccoc2nc2c(OC)cccc12 [GAMMA-FAGARINE],19.1
0.6,–,O=C1OC[C@H](Cc2ccc3c(c2)OCO3)[C@H]1Cc1ccc2c(c1)OCO2 [HINOKININ],24.7
1.29,1.94,COc1c(O)ccc2c1cnc1c3cc4c(cc3ccc21)OCO4 [DECARINE],–

# The next lines start with the compound.
Structure (SMILES),IC50 [1] [µg/mL],IC50 [2] [µg/mL],inhibition at 10 µg/mL [3] [%]
O=S(=O)(F)Cc1ccccc1 [PHENYLMETHYLSULFONYLFLUORIDE],–,35.2,–
COc1ccc(CCN(C)C(=O)c2ccccc2)cc1,8.49,7.48,–
CC(=O)/C=C/C=C/C(=O)NCC(C)C,4.2,6.2,–
COc1ccc(CCN(C)C(=O)/C=C/c2ccc(O)cc2)cc1 [AILANTHAMIDE],3.71,4.23,–
CC1(C)C=Cc2cc3ccc(=O)oc3cc2O1 [XANTHYLETIN],4.1,5.53,–
COc1cc2ccc(=O)oc2cc1OC [SCOPARONE],8.25,–,43.1
c1ccc2c(c1)[I+]c1ccccc1-2 [DIPHENYLENEIODONIUM],0.54,–,–
c1cc2c(cc1[C@H]1OC[C@H]3[C@@H]1CO[C@@H]3c1ccc3c(c1)OCO3)OCO2 [SESAMIN],4.3,1.38,–
